Assay results as given in ChEMBL document CHEMBL3102749, “Antiprotozoal activity of dicationic 3,5-diphenylisoxazoles, their prodrugs and aza-analogues” (Bioorg Med Chem, 2014).
Active and inactive are the calls of the source. The calls are words filed in the database; no cut-off is given here.

Key:
[1] = test system: Trypanosoma brucei rhodesiense; assay: Trypanocidal activity against bloodstream form of Trypanosoma brucei rhodesiense STIB900 infected in NMRI mouse assessed as mean survival days at 5 mg/kg, ip qd administered for 4 days; assay type: functional; details: route intraperitoneal
Summary of the method: (§1)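 Mice infected with T. b. rhodesiense STIB900 (acute model) dosed once daily for 4 consecutive days, ip (diamidines) or oral (prodrugs). Cure means survival to 60 days post infection without parasitemia relapse. Mean survival days post infection are averaged over all mice, with cured mice counted as >60 days.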

[2] = test system: Trypanosoma brucei rhodesiense; assay: Trypanocidal activity against bloodstream form of Trypanosoma brucei rhodesiense STIB900 infected in NMRI mouse assessed as decrease in parasitemia at 5 mg/kg, ip qd administered for 4 days measured once per week until 60 days by microscopic analysis; assay type: functional, organism-based; parameters: dose 5 mg/kg
Summary of the method: (§2)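 Mice infected with T. b. rhodesiense STIB900 received one dose daily for 4 consecutive days, 4 mice per group. Diamidines were given intraperitoneally and prodrugs orally. The primary endpoint was cures per group: a mouse counted as cured if it survived 60 days post-infection without parasitemia relapse.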

[3] = Selectivity index, ratio of IC50 for rat L6 cells to IC50 for chloroquine/pyrimethamine-resistant Plasmodium falciparum K1 infected in human red blood cells; assay type: toxicity, cell-based; details: read-out: Ratio IC50
Summary of the method: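 Ratio of IC50 in L6 rat myoblast cytotoxicity assay to IC50 against P. falciparum K1; each IC50 is the mean of two independent assays.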

[4] = Selectivity index, ratio of IC50 for rat L6 cells to IC50 for Trypanosoma brucei rhodesiense STIB900; assay type: toxicity, cell-based; details: read-out: Ratio IC50
Summary of the method: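 Ratio of IC50 in L6 rat myoblast cytotoxicity assay to IC50 against T. b. rhodesiense STIB900; each IC50 is the mean of two independent assays.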

L6 = assay: Cytotoxicity against rat L6 cells assessed as cell viability after 70 hrs by Alamar blue assay; assay type: cell-based; details: L6, 70 h
Plasmodium falciparum = assay: Antiplasmodial activity against chloroquine/pyrimethamine-resistant Plasmodium falciparum K1 infected in human red blood cells assessed as [3H]-hypoxanthine incorporation incubated for 48 hrs prior to [3H]-hypoxanthine addition measured after 24 hrs by liquid scintillation counting analysis; assay type: functional, organism-based
[5] = test system: Trypanosoma brucei rhodesiense; assay: Antitrypanosomal activity against Trypanosoma brucei rhodesiense STIB900 assessed as growth inhibition after 70 hrs by Alamar blue assay; assay type: functional, organism-based; details: STIB900, 70 h
[6] = test system: Trypanosoma brucei rhodesiense; assay: Trypanocidal activity against bloodstream form of Trypanosoma brucei rhodesiense STIB900 infected in NMRI mouse assessed as mean survival days at 25 mg/kg, po qd administered for 4 days; assay type: functional; summary of the method: as §1
[7] = test system: Trypanosoma brucei rhodesiense; assay: Trypanocidal activity against bloodstream form of Trypanosoma brucei rhodesiense STIB900 infected in NMRI mouse assessed as decrease in parasitemia at 25 mg/kg, po qd administered for 4 days measured once per week until 60 days by microscopic analysis; assay type: functional, organism-based; parameters: dose 25 mg/kg; summary of the method: as §2

Structure (SMILES) | MSD [1] [days] | Activity [2] | selectivity ratio [3] | selectivity ratio [4] | IC50 (L6) [nM] | IC50 (Plasmodium falciparum) [nM] | IC50 [5] [nM] | MSD [6] [days] | Activity [7]
Cl.Cl.Cl.N=C(N)c1ccc(-c2cc(-c3ccc(C(=N)N)cc3Cl)no2)cc1 | 28 | inactive | – | – | – | – | – | – | –
N=C(N)c1ccc(-c2cc(-c3ccc(C(=N)N)cn3)on2)nc1 | – | – | > 1350 | > 302 | > 180000 | 134 | 596 | – | –
C[C@@H]1CC[C@H]2[C@@H](C)C(=O)O[C@@H]3O[C@@]4(C)CC[C@@H]1[C@]32OO4 [ARTEMISININ] | – | – | – | – | > 180000 | 4 | – | – | –
Cl.Cl.Cl.N=C(N)c1cccc(-c2cc(-c3cc(C(=N)N)ccc3Cl)no2)c1 | 22.25 | inactive | – | – | – | – | – | – | –
COc1cc(/C(N)=N/O)ccc1-c1cc(-c2cccc(/C(N)=N/O)c2)on1.Cl.Cl | – | – | – | – | – | – | – | 17.5 | inactive
COc1cc(/C(N)=N/O)ccc1-c1cc(-c2ccc(/C(N)=N/O)cc2)no1.Cl.Cl | – | – | – | – | – | – | – | 26.25 | inactive
Cl.Cl.N=C(N)c1ccc(-c2cc(-c3ccc(C(=N)N)cc3[N+](=O)[O-])on2)cc1 | >53.75 | – | – | – | – | – | – | – | –
CO/N=C(\N)c1ccc(-c2cc(-c3ccc(/C(N)=N/OC)cc3OC)on2)cc1.Cl.Cl | – | – | – | – | – | – | – | 15.75 | inactive
COc1cc(/C(N)=N/O)ccc1-c1cc(-c2ccc(/C(N)=N/O)cc2)on1.Cl.Cl | – | – | – | – | – | – | – | >42 | –
CO/N=C(\N)c1ccc(-c2cc(-c3ccc(/C(N)=N/OC)cc3OC)no2)cc1.Cl.Cl | – | – | – | – | – | – | – | 27 | inactive
N=C(N)c1cncc(-c2cc(-c3cccc(C(=N)N)c3)on2)c1 | – | – | > 10000 | > 309 | > 180000 | 18 | 583 | – | –
N=C(N)c1ccc(-c2cc(-c3cc(C(=N)N)ccn3)on2)nc1 | – | – | > 1260 | > 53 | > 180000 | 142 | 3380 | – | –
Cl.Cl.N=C(N)c1ccc(-c2cc(-c3ccc(C(=N)N)nc3)on2)cc1 | >57.25 | – | 1050 | 643 | 1760 | 1.7 | 2.7 | – | –
Cl.Cl.Cl.N/C(=N\O)c1ccc(-c2cc(-c3ccc(/C(N)=N/O)cc3Cl)on2)cc1 | – | – | – | – | – | – | – | >36.5 | inactive
Cl.Cl.Cl.N=C(N)c1cccc(-c2cc(-c3cc(C(=N)N)ccc3Cl)on2)c1 | 25 | inactive | – | – | – | – | – | – | –
Cl.Cl.N=C(N)c1ccc(-c2cc(-c3ccc(C(=N)N)cn3)no2)cc1 | >52.75 | – | 2770 | 915 | 46200 | 16.7 | 50.5 | – | –
CO/N=C(\N)c1ccc(-c2cc(-c3cc(/C(N)=N/OC)ccc3[N+](=O)[O-])no2)cc1.Cl.Cl | – | – | – | – | – | – | – | 13.5 | inactive
CO/N=C(\N)c1ccc(-c2cc(-c3cccc(/C(N)=N/OC)c3)on2)cc1.Cl.Cl | – | – | – | – | – | – | – | 31.25 | inactive
CO/N=C(\N)c1ccc(-c2cc(-c3ccc(/C(N)=N/OC)cc3)on2)cc1.Cl.Cl | – | – | – | – | – | – | – | >42.25 | –
N=C(N)c1cncc(-c2cc(-c3cncc(C(=N)N)c3)on2)c1 | – | – | > 1250 | > 29 | > 180000 | 144 | 6120 | – | –
Cl.Cl.N=C(N)c1cccc(-c2cc(-c3ccc(C(=N)N)nc3)on2)c1 | >41.75 | inactive | 1290 | 379 | 1400 | 1.1 | 3.7 | – | –
N=C(N)c1cccc(-c2cc(-c3cc(C(=N)N)ccn3)no2)c1 | – | – | 8700 | 265 | 130000 | 15 | 492 | – | –
N=C(N)c1ccc(-c2cc(-c3cc(C(=N)N)ccn3)no2)nc1 | – | – | > 2430 | > 180 | > 180000 | 7.4 | 1670 | – | –
Cl.Cl.N=C(N)c1ccc(-c2cc(-c3ccc(C(=N)N)cc3)on2)cc1 | >60 | – | – | – | – | – | – | – | –
COc1cc(C(=N)N)ccc1-c1cc(-c2cc(C(=N)N)ccc2OC)on1.Cl.Cl | >60 | Active | – | – | – | – | – | – | –
Cl.Cl.N=C(N)c1cccc(-c2cc(-c3cncc(C(=N)N)c3)on2)c1 | 21.75 | inactive | > 9170 | > 964 | > 180000 | 21.7 | 207 | – | –
